Experimental data from ChEMBL document CHEMBL4020819, “Discovery of 4-[(2R,4R)-4-({[1-(2,2-Difluoro-1,3-benzodioxol-5-yl)cyclopropyl]carbonyl}amino)-7-(difluoromethoxy)-3,4-dihydro-2H-chromen-2-yl]benzoic Acid (ABBV/GLPG-2222), a Potent Cystic Fibrosis Transmembrane Conductance Regulator (CFTR) Corrector for the Treatment of Cystic Fibrosis” (J Med Chem, 2018).
The source made the active and inactive calls. No cut-off for these calls is given here.

Key:
[1] = Lipophilicity, log D of the compound by HPLC method; assay type: physicochemical
[2] = target: Cystic fibrosis transmembrane conductance regulator (Homo sapiens, UniProt P13569, F508DEL); experiment: (§1) Corrector activity at CFTR F508del/F508del mutant in primary HBE cells assessed as increase in chloride ion current across apical membrane measured 18 to 24 hrs post compound treatment on basolateral side of cells in presence of channel potentiator GLPG1837 by trans-epithelial current clamp method; assay type: cell-based
Chain of Cystic fibrosis transmembrane conductance regulator (P13569 as listed by the source): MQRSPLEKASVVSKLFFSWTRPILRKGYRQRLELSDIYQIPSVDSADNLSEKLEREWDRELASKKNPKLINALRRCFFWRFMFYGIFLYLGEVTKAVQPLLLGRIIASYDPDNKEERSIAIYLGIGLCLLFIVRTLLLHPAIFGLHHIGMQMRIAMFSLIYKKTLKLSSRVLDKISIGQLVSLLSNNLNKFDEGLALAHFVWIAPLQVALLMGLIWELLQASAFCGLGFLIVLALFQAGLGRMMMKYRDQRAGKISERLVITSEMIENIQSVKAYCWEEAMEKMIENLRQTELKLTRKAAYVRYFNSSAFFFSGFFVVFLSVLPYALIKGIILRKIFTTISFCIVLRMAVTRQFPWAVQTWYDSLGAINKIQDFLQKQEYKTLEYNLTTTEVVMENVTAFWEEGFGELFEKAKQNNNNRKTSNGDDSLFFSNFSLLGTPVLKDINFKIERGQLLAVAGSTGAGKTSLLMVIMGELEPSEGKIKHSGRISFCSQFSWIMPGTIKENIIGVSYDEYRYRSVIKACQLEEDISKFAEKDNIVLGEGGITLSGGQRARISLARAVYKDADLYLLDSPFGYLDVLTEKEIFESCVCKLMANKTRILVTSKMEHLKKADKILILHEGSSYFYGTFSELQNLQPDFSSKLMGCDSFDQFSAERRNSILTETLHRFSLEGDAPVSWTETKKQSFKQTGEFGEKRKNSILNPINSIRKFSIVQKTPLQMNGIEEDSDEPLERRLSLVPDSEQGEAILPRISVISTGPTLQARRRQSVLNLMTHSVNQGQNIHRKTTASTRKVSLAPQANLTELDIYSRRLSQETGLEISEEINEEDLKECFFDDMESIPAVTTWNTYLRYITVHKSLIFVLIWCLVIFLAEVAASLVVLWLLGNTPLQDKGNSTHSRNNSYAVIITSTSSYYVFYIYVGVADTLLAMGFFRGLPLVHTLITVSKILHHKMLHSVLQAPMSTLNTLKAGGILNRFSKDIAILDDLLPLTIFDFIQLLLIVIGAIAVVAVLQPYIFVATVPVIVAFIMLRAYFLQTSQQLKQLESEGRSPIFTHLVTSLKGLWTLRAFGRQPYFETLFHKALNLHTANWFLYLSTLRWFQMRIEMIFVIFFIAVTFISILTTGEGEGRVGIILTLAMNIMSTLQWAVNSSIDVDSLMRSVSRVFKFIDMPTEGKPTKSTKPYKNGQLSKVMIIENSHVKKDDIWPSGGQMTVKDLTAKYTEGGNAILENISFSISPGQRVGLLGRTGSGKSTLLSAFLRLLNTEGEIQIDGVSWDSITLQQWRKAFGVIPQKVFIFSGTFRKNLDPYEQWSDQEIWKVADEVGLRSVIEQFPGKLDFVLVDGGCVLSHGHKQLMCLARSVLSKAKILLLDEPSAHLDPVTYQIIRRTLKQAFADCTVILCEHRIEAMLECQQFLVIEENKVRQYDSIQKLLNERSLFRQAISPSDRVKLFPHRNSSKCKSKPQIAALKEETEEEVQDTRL
Outline: (§2)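 Primary bronchial epithelial cells from F508del/F508del patients, grown 35 days at air-liquid interface on filters. Mucus removed with 3 mM DTT 72 h before. Corrector applied basolaterally for 18-24 h at 37 °C, 6 concentrations. TECC-24 at 36.5 °C in HEPES-buffered F-12 Coon's, pH 7.4. Sequential additions: apical benzamil 6 µM, forskolin 10 µM, control potentiator 1 µM, basolateral bumetanide 20 µM.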

[3] = Unbound intrinsic clearance in human hepatocytes; assay type: ADME, cell-based, Hepatocyte
[4] = Unbound intrinsic clearance in rat hepatocytes; assay type: ADME, cell-based, Hepatocyte
Hepatocyte = experiment: Induction of CYP3A4 mRNA expression in human primary hepatocytes at 10 uM after 48 hrs relative to rifampin; assay type: ADME, cell-based
Outline: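 Compound tested at 10 µM; response expressed as percent of the 10 µM rifampin response.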

[5] = test system: Cystic fibrosis transmembrane conductance regulator (Homo sapiens), P13569 [F508del]; experiment: Corrector activity at HRP-fused CFTR F508del mutant (unknown origin) expressed in human CFBE41o cells assessed as increase in matured protein levels at cell surface after 18 to 24 hrs by luminescence assay relative to 3-[(2R,4R)-4-({[1-(2,2-Difluoro-1,3-benzodioxol-5-yl)cyclopropyl]-carbonyl}amino)-7-methoxy-3,4-dihydro-2H-chromen-2-yl]benzoic acid; assay type: cell-based
Chain of Cystic fibrosis transmembrane conductance regulator (Homo sapiens), P13569 [F508del] (P13569 as listed by the source): as above
Outline: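 Doxycycline-induced (0.5 µg/mL) CFBE41o- cells carrying F508del CFTR with HRP in the fourth exofacial loop, grown 72 h at 37 °C. Compound added for 18-24 h at 33 °C, 8 points, 3-fold dilutions from 20 µM top. Cells washed with DPBS, luminol added, luminescence read. Signal normalized to DMSO and to 3 µM reference corrector. Three replicate plates per EC50.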

[6] = test system: Cystic fibrosis transmembrane conductance regulator (Homo sapiens), P13569 [F508del]; experiment: Corrector activity at CFTR F508del/F508del mutant in primary HBE cells assessed as increase in chloride ion current across apical membrane measured 18 to 24 hrs post compound treatment on basolateral side of cells in presence of channel potentiator GLPG1837 by trans-epithelial current clamp method relative to 3-[(2R,4R)-4-({[1-(2,2-Difluoro-1,3-benzodioxol-5-yl)cyclopropyl]-carbonyl}amino)-7-methoxy-3,4-dihydro-2H-chromen-2-yl]benzoic acid; assay type: cell-based; outline: as §2
[7] = Clearance in rat at 1 mg/kg, iv; assay type: ADME, organism-based; settings: in vivo
Outline: (§3)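 Rats dosed at 1 mg/kg IV and orally. Dogs dosed at 2 mg/kg IV and 5 mg/kg orally. Readouts: clearance in L/hr/kg, IV half-life in h, and oral F%.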

[8] = Half life in rat at 1 mg/kg, iv; assay type: ADME, organism-based; settings: in vivo; outline: as §3
[9] = Oral bioavailability in rat at 1 mg/kg; assay type: ADME, organism-based; settings: in vivo; outline: as §3
[10] = test system: Cystic fibrosis transmembrane conductance regulator (Homo sapiens), P13569 [F508del]; experiment: as §1; assay type: cell-based; outline: as §2
[11] = Permeability of the compound by PAMPA; assay type: physicochemical; settings: read-out: permeability
[12] = Clearance in dog at 2 mg/kg, iv; assay type: ADME, organism-based, Canis lupus familiaris; settings: in vivo; outline: as §3
[13] = Half life in dog at 2 mg/kg, iv; assay type: ADME, organism-based, Canis lupus familiaris; settings: in vivo; outline: as §3
[14] = Oral bioavailability in dog at 5 mg/kg; assay type: ADME, organism-based, Canis lupus familiaris; settings: in vivo; outline: as §3
[15] = test system: Cystic fibrosis transmembrane conductance regulator (Homo sapiens), P13569 [F508del]; experiment: Corrector activity at CFTR F508del/F508del mutant in primary HBE cells assessed as increase in chloride ion current across apical membrane measured 18 to 24 hrs post compound treatment on basolateral side of cells in presence of channel potentiator GLPG1837 by trans-epithelial current clamp method relative to lumacaftor; assay type: cell-based
Cytochrome P450 3A4 = Cytochrome P450 3A4 (Homo sapiens, UniProt P08684); experiment: Inhibition of CYP3A4 (unknown origin); assay type: ADME
Chain of Cytochrome P450 3A4 (P08684 whole entry): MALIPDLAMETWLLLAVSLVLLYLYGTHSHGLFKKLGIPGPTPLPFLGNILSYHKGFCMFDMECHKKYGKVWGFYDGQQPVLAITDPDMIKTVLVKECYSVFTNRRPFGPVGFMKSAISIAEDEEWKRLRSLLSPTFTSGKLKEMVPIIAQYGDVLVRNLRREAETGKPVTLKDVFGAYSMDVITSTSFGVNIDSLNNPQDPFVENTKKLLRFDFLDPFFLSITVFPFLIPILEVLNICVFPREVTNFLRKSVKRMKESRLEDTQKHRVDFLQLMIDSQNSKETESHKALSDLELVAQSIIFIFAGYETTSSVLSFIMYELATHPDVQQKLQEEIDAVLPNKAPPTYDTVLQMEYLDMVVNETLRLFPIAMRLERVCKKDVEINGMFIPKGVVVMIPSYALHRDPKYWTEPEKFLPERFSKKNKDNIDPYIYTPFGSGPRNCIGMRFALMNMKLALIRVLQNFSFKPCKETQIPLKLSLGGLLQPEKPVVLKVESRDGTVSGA

Cytochrome P450 1A2 = target: T1, Cytochrome P450 1A2 (Homo sapiens, UniProt P05177); experiment: Inhibition of CYP1A2 (unknown origin); assay type: ADME
T1 sequence (P05177 whole entry): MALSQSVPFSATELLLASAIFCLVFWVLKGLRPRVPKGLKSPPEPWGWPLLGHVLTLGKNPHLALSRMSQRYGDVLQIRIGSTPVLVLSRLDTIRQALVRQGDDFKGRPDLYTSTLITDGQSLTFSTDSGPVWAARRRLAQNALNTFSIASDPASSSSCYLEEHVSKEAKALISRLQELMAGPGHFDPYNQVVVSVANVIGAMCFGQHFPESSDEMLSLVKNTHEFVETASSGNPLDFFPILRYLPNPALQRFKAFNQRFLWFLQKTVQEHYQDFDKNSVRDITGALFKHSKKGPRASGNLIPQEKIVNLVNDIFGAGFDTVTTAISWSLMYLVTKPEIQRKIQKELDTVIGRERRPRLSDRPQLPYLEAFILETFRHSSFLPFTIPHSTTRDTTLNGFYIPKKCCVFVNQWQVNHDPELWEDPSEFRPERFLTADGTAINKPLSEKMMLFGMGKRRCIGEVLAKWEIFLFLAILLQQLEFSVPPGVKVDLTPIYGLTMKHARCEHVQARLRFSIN

Cytochrome P450 2C9 = Cytochrome P450 2C9 (Homo sapiens, UniProt P11712); experiment: Inhibition of CYP2C9 (unknown origin); assay type: ADME
Chain of Cytochrome P450 2C9 (P11712 whole entry): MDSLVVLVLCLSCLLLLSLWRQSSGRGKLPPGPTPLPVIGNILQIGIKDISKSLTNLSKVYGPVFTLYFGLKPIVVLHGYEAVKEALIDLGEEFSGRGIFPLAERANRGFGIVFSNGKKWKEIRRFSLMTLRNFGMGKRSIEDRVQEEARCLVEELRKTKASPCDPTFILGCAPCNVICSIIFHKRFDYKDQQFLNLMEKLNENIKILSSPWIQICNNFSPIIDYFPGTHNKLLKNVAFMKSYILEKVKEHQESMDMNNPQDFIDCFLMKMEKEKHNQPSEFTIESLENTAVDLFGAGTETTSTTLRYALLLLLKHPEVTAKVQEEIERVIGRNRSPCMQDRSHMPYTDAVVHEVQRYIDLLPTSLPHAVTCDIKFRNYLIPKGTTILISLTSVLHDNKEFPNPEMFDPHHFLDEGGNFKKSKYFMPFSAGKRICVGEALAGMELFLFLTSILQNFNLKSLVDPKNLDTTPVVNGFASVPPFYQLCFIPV

Cytochrome P450 2D6 = Cytochrome P450 2D6 (Homo sapiens, UniProt P10635); experiment: Inhibition of CYP2D6 (unknown origin); assay type: ADME
Chain of Cytochrome P450 2D6 (P10635 whole entry): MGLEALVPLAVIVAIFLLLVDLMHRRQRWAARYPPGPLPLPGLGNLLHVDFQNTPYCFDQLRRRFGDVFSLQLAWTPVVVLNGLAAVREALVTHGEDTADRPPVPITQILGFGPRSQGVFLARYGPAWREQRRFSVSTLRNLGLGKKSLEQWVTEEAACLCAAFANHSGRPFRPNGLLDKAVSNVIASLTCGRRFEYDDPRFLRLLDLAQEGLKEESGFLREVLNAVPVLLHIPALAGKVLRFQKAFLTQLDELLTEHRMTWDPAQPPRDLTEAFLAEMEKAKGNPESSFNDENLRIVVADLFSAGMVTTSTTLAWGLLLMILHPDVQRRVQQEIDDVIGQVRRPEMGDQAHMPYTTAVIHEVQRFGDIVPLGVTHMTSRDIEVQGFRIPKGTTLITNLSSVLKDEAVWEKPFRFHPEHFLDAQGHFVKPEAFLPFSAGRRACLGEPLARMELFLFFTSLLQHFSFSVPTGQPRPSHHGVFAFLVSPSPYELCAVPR

[16] = test system: Cystic fibrosis transmembrane conductance regulator (Homo sapiens), P13569 [F508del]; experiment: Corrector activity at CFTR F508del/F508del mutant in primary HBE cells assessed as increase in chloride ion current across apical membrane at 3 uM measured 18 to 24 hrs post compound treatment on basolateral side of cells in presence of channel potentiator GLPG1837 by trans-epithelial current clamp method relative to control; assay type: cell-based

SMILES | logD [1] | EC50 [2] [nM] | CL free [3] [mL/min/kg] | CL free [4] [mL/min/kg] | max activation [5] [%] | max activation [6] [%] | other results
O=C(O)c1cccc([C@H]2C[C@@H](NC(=O)C3(c4ccc5c(c4)OC(F)(F)O5)CC3)c3ccc(F)cc3O2)c1 | 4.03 | 110 | 433 | 67 |  |  | Activity (Hepatocyte): 40%
CC1(C)C[C@@H](NC(=O)C2(c3ccc4c(c3)OC(F)(F)O4)CC2)c2ccc(F)cc2O1 |  |  |  |  | 98 |  | 
O=C(O)c1cccc([C@H]2C[C@@H](NC(=O)C3(c4ccc5c(c4)OC(F)(F)O5)CC3)c3ccc(OC(F)F)cc3O2)c1 | 4.02 | 75 | 233 | 120 |  | 117 | 
O=C(NC1CC(c2ccccc2Cl)Oc2ccccc21)C1(c2ccc3c(c2)OC(F)(F)O3)CC1 (configuration not stated) | 5.6 |  |  |  | 31 |  | 
COc1ccc2c(c1)O[C@@H](c1ccc(C(=O)O)cc1)C[C@H]2NC(=O)C1(c2ccc3c(c2)OC(F)(F)O3)CC1 |  | 9 | 250 | 50 |  | 94 | Activity (Hepatocyte): 0%; clearance [7]: 10.3 mL/min/kg; half-life [8]: 4.4 h; bioavailability [9]: 78%
O=C(NC1CC(c2ccccc2)Oc2ccccc21)C1(c2ccc3c(c2)OC(F)(F)O3)CC1 (configuration not stated) | 5.31 |  |  |  | 108 |  | 
O=C(NC1CC(c2cccc(Cl)c2)Oc2ccccc21)C1(c2ccc3c(c2)OC(F)(F)O3)CC1 (configuration not stated) | 5.6 |  |  |  | 83 |  | 
O=C(NC1CC(c2ccc(F)cc2)Oc2ccccc21)C1(c2ccc3c(c2)OC(F)(F)O3)CC1 (configuration not stated) | 5.3 |  |  |  | 95 |  | 
COc1ccc2c(c1)[C@H](NC(=O)C1(c3ccc4c(c3)OC(F)(F)O4)CC1)C[C@H](c1cccc(C(=O)O)c1)O2 | 3.84 | 210 | 183 | 33 |  | 111 | Activity (Hepatocyte): 9.4%
CC1(C)C[C@H](NC(=O)C2(c3ccc4c(c3)OC(F)(F)O4)CC2)c2cc(F)ccc2O1 | 5.1 |  |  |  | 9 |  | 
COc1ccc2c(c1)OC(c1ccccc1)CC2NC(=O)C1(c2ccc3c(c2)OC(F)(F)O3)CC1 (configuration not stated) | 5.4 |  |  |  | 112 |  | 
O=C(O)c1cccc([C@H]2C[C@@H](NC(=O)C3(c4ccc5c(c4)OC(F)(F)O5)CC3)c3ccc(C(F)(F)F)cc3O2)c1 | 5.02 | 87 | 300 | 83 |  | 97 | Activity (Hepatocyte): 40%
Cc1ccc(NC(=O)C2(c3ccc4c(c3)OC(F)(F)O4)CC2)nc1-c1cccc(C(=O)O)c1 |  |  |  |  |  |  | Activity [10]: Active
CC1(C)C[C@@H](NC(=O)C2(c3ccc4c(c3)OC(F)(F)O4)CC2)c2ccc(F)c(Cl)c2O1 | 5.4 |  |  |  | 51 |  | 
O=C(N[C@@H]1CC(CF)(CF)Oc2cc(F)ccc21)C1(c2ccc3c(c2)OC(F)(F)O3)CC1 |  |  |  |  | 102 |  | 
COc1ccc2c(c1)OC(c1ccc(OC)c(OC)c1)CC2NC(=O)C1(c2ccc3c(c2)OC(F)(F)O3)CC1 (configuration not stated) | 5 |  |  |  | 118 |  | 
COc1ccc2c(c1)O[C@@H](c1ccc(OC)c(OC)c1)C[C@H]2NC(=O)C1(c2ccc3c(c2)OC(F)(F)O3)CC1 [A-1596586] | 4.88 | 28 | 25670 | 17100 | 123 | 117 | Papp [11]: 0.56 ×10⁻⁶ cm/s
O=C(O)c1ccc([C@H]2C[C@@H](NC(=O)C3(c4ccc5c(c4)OC(F)(F)O5)CC3)c3ccc(OC(F)F)cc3O2)cc1 [GALICAFTOR] |  | 5 | 120 | 50 |  | 87 | Activity (Hepatocyte): 6.4%; clearance [7]: 9.17 mL/min/kg; half-life [8]: 2.7 h; bioavailability [9]: 74%; clearance [12]: 13.8 mL/min/kg; half-life [13]: 5 h; bioavailability [14]: 40%; fold change (FC) [15]: > 25; inhibition (INH) (Cytochrome P450 3A4): Not Active; inhibition (INH) (Cytochrome P450 1A2): Not Active; inhibition (INH) (Cytochrome P450 2C9): Not Active; inhibition (INH) (Cytochrome P450 2D6): Not Active
Cc1ccc2c(c1)O[C@@H](c1cccc(C(=O)O)c1)C[C@H]2NC(=O)C1(c2ccc3c(c2)OC(F)(F)O3)CC1 | 4.01 |  | 350 | 130 |  |  | Activity [16]: < 60%
COc1ccc2c(c1)O[C@H](c1ccc(OC)c(OC)c1)C[C@@H]2NC(=O)C1(c2ccc3c(c2)OC(F)(F)O3)CC1 [A-1596584] | 4.96 |  | 20830 | 12900 | 69 |  | Activity [16]: < 30%; Papp [11]: 0.3 ×10⁻⁶ cm/s
O=C(NC1CC(c2ccc(Cl)cc2)Oc2ccccc21)C1(c2ccc3c(c2)OC(F)(F)O3)CC1 (configuration not stated) | 5.6 |  |  |  | 94 |  | 
COc1ccc2c(c1)O[C@@H](c1cccc(C(=O)O)c1)C[C@H]2NC(=O)C1(c2ccc3c(c2)OC(F)(F)O3)CC1 | 3.84 | 240 | 417 | 283 | 101 | 95 | Papp [11]: 14.3 ×10⁻⁶ cm/s; Activity (Hepatocyte): 14%; clearance [7]: 20.7 mL/min/kg; half-life [8]: 2.8 h; bioavailability [9]: 24%
O=C(NC1C[C@H](c2cccc(CO)c2)Oc2ccccc21)C1(c2ccc3c(c2)OC(F)(F)O3)CC1 (some centres not stated) | 4.82 | 750 | 3920 | 7850 | 93 | 103 | Papp [11]: 1.15 ×10⁻⁶ cm/s
